From ChEMBL document CHEMBL2424619, “Small-molecule ligands of methyl-lysine binding proteins: optimization of selectivity for L3MBTL3” (J Med Chem, 2013) come the findings set out here.

The target of series [1] is T1, Lethal(3)malignant brain tumor-like protein 3 (Homo sapiens, UniProt Q96JM7).
T1 sequence (Q96JM7 whole entry): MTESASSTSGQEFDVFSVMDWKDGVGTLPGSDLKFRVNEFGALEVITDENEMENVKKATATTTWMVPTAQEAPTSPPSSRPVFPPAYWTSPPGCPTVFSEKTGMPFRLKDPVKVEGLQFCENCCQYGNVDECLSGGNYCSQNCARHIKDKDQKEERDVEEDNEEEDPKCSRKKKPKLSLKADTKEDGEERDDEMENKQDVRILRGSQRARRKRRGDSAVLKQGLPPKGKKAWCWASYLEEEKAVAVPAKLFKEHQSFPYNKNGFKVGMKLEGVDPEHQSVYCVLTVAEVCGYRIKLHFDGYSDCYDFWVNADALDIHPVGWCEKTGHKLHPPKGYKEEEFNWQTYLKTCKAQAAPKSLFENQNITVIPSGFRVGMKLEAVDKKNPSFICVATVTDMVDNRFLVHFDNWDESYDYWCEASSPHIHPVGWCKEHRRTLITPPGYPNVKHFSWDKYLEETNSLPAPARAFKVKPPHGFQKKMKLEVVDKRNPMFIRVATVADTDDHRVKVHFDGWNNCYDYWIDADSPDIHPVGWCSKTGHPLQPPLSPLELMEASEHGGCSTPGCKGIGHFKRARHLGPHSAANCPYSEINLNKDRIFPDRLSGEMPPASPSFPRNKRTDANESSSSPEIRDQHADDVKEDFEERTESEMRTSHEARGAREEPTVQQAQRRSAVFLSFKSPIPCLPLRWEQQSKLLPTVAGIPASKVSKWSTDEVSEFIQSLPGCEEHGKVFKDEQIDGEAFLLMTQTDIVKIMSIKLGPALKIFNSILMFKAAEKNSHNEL
In words: Inhibition of L3MBTL3 (unknown origin) after 30 mins by AlphaScreen assay. The essentials:
(§1)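 AlphaScreen competition with histone peptide. Compounds in 3-fold, 10-point dilutions, top 10 or 30 μM; buffer 20 mM Tris pH 8.0, 25 mM NaCl, 2 mM DTT, 0.05% Tween-20. Protein-peptide mix 30 min RT, then streptavidin donor plus nickel-chelate acceptor beads (GST acceptor beads for GST-tagged PHF23, JARID1A) 30 min RT dark. Protein-free His6-biotin peptide counterscreen.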

Series [2] addresses T2, Scm-like with four MBT domains protein 1 (Homo sapiens, UniProt Q9UHJ3).
T2 sequence (Q9UHJ3 whole entry): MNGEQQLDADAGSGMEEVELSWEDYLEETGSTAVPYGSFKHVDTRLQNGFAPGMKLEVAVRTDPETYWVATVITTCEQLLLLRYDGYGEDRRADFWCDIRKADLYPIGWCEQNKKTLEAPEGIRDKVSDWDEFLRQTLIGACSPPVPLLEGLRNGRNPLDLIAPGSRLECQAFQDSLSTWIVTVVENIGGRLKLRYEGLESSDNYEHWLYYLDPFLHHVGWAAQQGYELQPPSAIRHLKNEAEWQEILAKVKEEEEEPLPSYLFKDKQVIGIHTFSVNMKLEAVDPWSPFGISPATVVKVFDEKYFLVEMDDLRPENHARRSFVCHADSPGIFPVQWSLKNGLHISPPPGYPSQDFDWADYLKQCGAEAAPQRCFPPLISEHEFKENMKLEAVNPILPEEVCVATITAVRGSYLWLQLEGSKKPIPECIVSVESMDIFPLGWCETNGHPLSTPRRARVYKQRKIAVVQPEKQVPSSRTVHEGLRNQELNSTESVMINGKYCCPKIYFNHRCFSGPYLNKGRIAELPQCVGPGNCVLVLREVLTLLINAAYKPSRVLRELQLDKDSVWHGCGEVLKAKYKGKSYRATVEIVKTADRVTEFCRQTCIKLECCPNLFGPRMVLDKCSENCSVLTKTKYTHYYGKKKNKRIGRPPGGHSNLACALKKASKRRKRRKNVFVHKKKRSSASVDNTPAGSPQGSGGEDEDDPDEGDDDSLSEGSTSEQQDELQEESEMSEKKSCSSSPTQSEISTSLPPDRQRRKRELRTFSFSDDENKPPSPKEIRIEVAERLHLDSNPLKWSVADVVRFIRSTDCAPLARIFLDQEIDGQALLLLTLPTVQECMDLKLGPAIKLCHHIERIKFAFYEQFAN
As to the kind of experiment: Inhibition of SFMBT1 (unknown origin) after 30 mins by AlphaScreen assay. The essentials: (§2)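 AlphaScreen competition with histone peptide. Compounds in 3-fold, 10-point dilutions, top 10 or 30 μM; buffer 20 mM Tris pH 8.0, 25 mM NaCl, 2 mM DTT, 0.05% Tween-20. Protein-peptide mix 30 min RT, then streptavidin donor plus nickel-chelate acceptor beads (GST acceptor beads for GST-tagged PHF23, JARID1A) 30 min RT dark. […] Protein-free His6-biotin peptide counterscreen.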

For series [3], the target named is MBT domain-containing protein 1 (Homo sapiens, UniProt Q05BQ5). As to the kind of experiment: Inhibition of MBTD1 (unknown origin) after 30 mins by AlphaScreen assay. In a few lines: as §1
The target of series [4] is T3, Lethal(3)malignant brain tumor-like protein 4 (Homo sapiens, UniProt Q8NA19).
T3 sequence (Q8NA19 whole entry): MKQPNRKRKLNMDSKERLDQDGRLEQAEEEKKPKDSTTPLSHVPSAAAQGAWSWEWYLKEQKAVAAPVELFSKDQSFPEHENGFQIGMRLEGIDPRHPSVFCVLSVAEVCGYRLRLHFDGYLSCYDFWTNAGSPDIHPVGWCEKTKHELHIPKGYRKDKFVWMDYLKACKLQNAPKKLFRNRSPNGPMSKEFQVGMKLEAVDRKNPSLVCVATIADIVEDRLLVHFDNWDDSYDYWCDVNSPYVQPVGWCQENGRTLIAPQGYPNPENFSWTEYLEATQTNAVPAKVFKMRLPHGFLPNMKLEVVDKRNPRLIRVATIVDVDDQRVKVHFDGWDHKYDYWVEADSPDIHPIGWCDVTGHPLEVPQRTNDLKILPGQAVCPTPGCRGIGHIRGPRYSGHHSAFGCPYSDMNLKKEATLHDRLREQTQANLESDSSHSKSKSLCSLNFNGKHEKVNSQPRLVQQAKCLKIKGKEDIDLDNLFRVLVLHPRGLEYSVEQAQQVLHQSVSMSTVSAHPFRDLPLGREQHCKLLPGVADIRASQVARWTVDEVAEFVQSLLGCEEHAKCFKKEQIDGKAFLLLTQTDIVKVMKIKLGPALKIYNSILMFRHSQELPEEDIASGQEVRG
In words: Inhibition of L3MBTL4 (unknown origin) after 30 mins by AlphaScreen assay. In a few lines:
as §1

Another series has as its target PHD finger protein 23 (Homo sapiens, UniProt Q9BUL5). In words: Inhibition of PHF23 (unknown origin) after 30 mins by AlphaScreen assay. The essentials: as §1
For a further series, the system named is HEK-293T. As to the kind of experiment: Cytotoxicity against HEK293T/17 cells assessed as cell viability up to 100 uM after 24 hrs by CellTiter-Glo luminescence assay. The class given is cell-based. As to conditions: human. In a few lines: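 Cell viability by CellTiter-Glo luminescence, compound tested up to 100 μM.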
The target in the next series is TP53-binding protein 1 (Homo sapiens, UniProt Q12888). As to the kind of experiment: Inhibition of 53BP1 (unknown origin) after 30 mins by AlphaScreen assay. In a few lines:
as §2

Series [5] concerns the target Lysine-specific demethylase 5A (Homo sapiens, UniProt P29375). As to the kind of experiment: Inhibition of JARID1A (unknown origin) after 30 mins by AlphaScreen assay. In a few lines: as §2
In series [6] the target is T4, Chromobox protein homolog 7 (Homo sapiens, UniProt O95931).
T4 sequence (O95931 whole entry): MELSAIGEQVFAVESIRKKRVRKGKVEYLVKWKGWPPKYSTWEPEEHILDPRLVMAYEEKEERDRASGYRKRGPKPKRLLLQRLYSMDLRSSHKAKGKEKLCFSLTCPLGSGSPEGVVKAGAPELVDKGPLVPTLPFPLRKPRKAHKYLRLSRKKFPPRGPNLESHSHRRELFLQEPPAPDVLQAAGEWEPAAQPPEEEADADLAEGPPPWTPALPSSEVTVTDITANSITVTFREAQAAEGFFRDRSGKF
In words: Inhibition of CBX7 (unknown origin) after 30 mins by AlphaScreen assay. In a few lines:
as §1

For series [7], the target named is T5, E3 ubiquitin-protein ligase UHRF1 (Homo sapiens, UniProt Q96T88).
T5 sequence (Q96T88 whole entry): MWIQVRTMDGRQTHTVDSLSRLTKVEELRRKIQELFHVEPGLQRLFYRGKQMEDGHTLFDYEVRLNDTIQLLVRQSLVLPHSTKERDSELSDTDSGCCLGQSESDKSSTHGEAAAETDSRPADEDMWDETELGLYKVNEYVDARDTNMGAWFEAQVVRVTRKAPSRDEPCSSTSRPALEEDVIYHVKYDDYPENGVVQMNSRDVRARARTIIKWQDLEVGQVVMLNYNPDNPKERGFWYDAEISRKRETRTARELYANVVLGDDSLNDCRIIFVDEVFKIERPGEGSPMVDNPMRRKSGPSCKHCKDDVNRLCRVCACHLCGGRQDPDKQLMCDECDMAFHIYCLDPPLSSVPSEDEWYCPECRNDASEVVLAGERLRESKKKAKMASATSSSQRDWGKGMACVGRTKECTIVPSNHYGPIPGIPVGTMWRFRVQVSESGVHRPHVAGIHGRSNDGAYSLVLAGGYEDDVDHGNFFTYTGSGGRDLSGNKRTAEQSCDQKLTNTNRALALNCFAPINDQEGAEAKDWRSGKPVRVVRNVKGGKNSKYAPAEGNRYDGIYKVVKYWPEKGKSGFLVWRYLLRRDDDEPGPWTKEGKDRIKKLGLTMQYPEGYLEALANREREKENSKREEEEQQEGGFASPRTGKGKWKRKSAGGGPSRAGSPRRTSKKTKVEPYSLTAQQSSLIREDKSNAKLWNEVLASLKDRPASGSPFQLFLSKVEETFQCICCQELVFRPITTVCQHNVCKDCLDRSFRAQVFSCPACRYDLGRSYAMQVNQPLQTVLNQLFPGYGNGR
In words: Inhibition of UHRF1 (unknown origin) after 30 mins by AlphaScreen assay. The essentials:
as §2

Sequence of TP53-binding protein 1 (Q12888 whole entry): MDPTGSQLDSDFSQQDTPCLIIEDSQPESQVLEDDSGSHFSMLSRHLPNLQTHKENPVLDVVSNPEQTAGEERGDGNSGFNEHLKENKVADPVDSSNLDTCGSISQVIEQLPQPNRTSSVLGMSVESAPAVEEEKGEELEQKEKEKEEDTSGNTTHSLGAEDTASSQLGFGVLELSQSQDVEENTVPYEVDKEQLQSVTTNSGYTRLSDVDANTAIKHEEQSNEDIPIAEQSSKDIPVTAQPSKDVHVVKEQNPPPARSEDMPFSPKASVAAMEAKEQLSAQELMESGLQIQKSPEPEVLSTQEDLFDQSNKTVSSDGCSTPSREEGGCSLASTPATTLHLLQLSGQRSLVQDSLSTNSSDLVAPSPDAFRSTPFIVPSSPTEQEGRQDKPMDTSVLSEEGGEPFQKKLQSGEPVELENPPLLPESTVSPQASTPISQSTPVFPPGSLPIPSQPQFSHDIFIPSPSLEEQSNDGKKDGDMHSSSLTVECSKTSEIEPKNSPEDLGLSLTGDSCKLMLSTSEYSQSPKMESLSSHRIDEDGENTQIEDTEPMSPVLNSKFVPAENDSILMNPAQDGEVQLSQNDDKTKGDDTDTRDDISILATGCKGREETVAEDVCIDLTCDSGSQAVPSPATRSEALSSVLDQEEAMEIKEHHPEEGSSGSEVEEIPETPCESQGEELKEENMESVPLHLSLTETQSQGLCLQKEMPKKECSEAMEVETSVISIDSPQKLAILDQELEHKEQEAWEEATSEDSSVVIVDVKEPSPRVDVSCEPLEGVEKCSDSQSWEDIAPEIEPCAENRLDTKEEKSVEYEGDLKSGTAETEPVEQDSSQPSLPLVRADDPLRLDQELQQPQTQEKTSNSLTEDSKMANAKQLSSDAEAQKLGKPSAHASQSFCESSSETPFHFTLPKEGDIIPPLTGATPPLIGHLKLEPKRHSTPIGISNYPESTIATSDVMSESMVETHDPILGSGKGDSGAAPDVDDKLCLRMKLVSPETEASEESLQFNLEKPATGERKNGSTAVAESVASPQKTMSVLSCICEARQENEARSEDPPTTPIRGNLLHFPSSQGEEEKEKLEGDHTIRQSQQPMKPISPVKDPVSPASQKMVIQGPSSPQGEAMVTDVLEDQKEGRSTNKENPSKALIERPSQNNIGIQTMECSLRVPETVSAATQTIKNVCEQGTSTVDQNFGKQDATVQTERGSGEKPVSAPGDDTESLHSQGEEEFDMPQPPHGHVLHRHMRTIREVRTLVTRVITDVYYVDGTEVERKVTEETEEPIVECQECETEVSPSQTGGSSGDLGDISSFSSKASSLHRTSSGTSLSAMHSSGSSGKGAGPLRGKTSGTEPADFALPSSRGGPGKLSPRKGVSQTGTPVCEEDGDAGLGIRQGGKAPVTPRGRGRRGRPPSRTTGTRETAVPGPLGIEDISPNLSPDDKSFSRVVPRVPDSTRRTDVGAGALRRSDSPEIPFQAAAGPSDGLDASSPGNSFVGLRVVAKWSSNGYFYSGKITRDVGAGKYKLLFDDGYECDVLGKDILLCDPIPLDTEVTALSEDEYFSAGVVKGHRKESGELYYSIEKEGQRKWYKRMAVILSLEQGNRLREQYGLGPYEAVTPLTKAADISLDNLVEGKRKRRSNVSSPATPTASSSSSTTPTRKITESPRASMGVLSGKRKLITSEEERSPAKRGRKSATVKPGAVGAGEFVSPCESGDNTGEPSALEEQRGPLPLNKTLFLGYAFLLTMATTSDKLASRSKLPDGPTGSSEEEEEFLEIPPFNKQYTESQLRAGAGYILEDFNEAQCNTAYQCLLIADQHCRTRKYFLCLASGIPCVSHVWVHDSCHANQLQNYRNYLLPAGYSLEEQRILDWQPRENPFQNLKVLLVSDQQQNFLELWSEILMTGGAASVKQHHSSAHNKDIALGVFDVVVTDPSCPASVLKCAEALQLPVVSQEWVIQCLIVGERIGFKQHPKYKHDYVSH
Sequence of Lysine-specific demethylase 5A (P29375 whole entry): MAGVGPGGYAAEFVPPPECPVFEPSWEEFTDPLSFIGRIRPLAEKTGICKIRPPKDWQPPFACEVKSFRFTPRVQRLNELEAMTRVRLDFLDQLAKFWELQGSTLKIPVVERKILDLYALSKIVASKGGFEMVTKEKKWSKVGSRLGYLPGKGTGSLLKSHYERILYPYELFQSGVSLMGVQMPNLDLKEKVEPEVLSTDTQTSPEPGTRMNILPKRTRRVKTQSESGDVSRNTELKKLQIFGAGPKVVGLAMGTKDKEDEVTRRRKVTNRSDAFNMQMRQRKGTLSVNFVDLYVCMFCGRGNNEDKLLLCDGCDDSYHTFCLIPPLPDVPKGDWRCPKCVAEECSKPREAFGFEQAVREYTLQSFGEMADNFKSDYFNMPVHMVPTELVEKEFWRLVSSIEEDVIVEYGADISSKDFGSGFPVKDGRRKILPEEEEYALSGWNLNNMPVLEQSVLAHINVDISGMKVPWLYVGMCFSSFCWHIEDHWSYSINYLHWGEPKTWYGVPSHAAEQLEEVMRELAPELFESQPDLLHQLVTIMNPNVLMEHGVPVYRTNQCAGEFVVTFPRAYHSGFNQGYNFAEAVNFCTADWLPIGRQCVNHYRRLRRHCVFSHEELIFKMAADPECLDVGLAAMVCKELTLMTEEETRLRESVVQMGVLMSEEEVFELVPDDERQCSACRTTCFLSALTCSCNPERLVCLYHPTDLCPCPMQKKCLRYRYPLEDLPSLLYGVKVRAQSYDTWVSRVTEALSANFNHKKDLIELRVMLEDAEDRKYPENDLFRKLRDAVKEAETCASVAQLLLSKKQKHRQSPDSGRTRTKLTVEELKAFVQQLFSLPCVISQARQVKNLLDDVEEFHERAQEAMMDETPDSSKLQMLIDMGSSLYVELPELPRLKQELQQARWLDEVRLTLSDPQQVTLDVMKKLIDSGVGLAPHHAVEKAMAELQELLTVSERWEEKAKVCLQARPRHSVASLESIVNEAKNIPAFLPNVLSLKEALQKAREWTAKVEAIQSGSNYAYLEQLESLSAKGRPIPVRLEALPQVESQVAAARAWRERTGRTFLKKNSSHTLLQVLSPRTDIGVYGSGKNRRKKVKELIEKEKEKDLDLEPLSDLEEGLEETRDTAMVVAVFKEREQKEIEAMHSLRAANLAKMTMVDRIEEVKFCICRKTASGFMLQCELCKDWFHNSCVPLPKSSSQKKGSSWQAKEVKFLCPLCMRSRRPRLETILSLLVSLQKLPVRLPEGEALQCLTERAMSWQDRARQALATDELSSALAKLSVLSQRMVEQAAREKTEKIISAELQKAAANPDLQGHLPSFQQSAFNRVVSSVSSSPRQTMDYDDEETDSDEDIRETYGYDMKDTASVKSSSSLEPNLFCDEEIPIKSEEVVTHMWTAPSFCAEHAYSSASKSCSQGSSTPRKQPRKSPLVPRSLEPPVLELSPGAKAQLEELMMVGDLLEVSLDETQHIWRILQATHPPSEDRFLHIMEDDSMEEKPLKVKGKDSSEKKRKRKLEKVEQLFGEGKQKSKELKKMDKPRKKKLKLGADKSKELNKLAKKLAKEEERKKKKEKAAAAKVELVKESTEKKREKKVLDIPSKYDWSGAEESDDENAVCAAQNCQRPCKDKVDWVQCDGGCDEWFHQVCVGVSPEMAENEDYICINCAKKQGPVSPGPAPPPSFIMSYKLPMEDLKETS
Sequence of MBT domain-containing protein 1 (Q05BQ5 whole entry, the tested form may be a part): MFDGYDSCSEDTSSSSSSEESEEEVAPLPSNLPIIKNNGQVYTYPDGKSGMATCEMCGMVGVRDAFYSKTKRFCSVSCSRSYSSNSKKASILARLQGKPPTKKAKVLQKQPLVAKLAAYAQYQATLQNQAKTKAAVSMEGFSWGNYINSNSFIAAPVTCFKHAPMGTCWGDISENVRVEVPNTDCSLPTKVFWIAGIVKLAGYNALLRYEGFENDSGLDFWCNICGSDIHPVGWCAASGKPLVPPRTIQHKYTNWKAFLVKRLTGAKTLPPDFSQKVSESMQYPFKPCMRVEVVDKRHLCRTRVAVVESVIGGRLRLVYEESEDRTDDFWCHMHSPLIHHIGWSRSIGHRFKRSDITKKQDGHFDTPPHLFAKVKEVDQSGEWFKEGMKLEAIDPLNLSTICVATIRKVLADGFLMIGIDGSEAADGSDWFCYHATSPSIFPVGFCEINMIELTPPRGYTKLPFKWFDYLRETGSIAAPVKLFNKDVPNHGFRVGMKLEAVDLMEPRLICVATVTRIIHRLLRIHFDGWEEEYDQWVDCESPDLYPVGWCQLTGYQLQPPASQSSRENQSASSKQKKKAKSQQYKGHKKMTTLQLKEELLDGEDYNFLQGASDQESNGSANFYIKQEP
Sequence of PHD finger protein 23 (Q9BUL5 whole entry): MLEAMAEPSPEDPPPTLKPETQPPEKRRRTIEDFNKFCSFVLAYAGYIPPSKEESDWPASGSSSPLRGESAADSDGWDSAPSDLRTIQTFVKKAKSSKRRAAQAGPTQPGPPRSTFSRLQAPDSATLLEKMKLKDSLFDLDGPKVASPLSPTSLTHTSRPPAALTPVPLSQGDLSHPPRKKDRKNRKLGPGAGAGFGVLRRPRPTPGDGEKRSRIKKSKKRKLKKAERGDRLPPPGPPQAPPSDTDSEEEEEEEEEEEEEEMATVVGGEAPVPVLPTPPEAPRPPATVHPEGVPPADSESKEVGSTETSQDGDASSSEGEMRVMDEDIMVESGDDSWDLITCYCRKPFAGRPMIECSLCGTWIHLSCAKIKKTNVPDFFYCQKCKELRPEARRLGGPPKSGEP

`CCN1Cc2ccc(NC(=O)c3cccc(Br)c3)cc2C1` came in with a half-maximal inhibitory concentration (IC50) in series [1] of 1.2 µM.
Consider `O=C(c1ccc(C(=O)N2CCC(N3CCCC3)CC2)cc1)N1CCC(N2CCCC2)CC1`, for which the IC50 (in [2]; in series [3]; in series [4]; against PHD finger protein 23; on TP53-binding protein 1; in series [5]) was above 10 µM each time. Further, the IC50 in series [6] and in series [7] was above 10 µM throughout. The Activity entry in the series on HEK-293T was “Non-toxic”.
For the compound `O=C(c1ccc(C(=O)N2CCN(C3CCCC3)CC2)cc1)N1CCC(N2CCCC2)CC1`, the IC50 (at TP53-binding protein 1; in series [7]) was above 10 µM throughout.
`O=C(c1cccc(Br)c1)N1CCC(N2CCCC2)CC1`: it took 4.1 µM to reach half-maximal inhibition in series [1] (IC50).
The same measure, in the same setting: next, `O=C(c1cccc(Br)c1)N1CC2CCC(C1)C2N1CCCC1` (centres undefined): 3.2 µM.
